Laboratory results taken from ChEMBL document CHEMBL1156183, “Identification of very potent inhibitor of human aminopeptidase N (CD13)” (Bioorg Med Chem Lett, 2010).

Experiments:
[1] = biological target: T1, Aminopeptidase N (Rattus norvegicus) (UniProt P15684); assay: Inhibition of rat aminopeptidase N assessed as ACC fluorophore released after 30 mins using Alanine ACC as substrate
T1 sequence (whole entry): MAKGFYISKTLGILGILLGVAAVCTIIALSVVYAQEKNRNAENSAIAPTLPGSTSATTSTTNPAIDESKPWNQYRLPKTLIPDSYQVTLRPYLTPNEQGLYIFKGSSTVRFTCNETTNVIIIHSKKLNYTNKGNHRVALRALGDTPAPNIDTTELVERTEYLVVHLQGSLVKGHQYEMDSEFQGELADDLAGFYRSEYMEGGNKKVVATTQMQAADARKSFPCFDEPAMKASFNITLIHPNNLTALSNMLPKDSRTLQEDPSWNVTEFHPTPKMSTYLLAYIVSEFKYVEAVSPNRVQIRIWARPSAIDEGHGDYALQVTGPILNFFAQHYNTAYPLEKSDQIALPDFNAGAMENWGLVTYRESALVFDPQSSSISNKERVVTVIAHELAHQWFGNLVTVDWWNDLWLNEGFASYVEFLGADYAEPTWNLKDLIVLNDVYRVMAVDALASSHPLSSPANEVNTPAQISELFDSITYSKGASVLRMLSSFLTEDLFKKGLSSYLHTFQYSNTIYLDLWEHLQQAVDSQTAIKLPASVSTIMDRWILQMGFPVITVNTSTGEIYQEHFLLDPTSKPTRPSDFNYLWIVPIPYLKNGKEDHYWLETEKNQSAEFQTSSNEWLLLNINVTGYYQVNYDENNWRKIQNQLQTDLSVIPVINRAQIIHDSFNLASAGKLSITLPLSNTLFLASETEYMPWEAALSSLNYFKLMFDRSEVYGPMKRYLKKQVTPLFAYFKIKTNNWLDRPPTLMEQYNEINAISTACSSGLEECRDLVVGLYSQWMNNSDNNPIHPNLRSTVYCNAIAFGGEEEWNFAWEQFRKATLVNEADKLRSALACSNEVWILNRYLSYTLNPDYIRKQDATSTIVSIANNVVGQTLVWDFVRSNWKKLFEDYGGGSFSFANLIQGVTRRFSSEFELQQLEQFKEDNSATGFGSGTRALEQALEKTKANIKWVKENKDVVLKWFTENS
How it was run: (§1)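 Enzyme (0.45 nM) preincubated 30 min at 37 C with phosphinate inhibitor (eight concentrations) in 100 mM Tris-HCl pH 7.5 (buffer made at 20 C), final DMSO 1%. Ala-ACC added at 50 uM final. ACC release read continuously in kinetic mode, ex 355/em 460 nm. IC50 values are means of two experiments.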

[2] = biological target: T2, Aminopeptidase N (Sus scrofa) (UniProt P15145); assay: Inhibition of pig aminopeptidase N assessed as ACC fluorophore released after 30 mins using Alanine ACC as substrate; how it was run: as §1
T2 sequence (whole entry): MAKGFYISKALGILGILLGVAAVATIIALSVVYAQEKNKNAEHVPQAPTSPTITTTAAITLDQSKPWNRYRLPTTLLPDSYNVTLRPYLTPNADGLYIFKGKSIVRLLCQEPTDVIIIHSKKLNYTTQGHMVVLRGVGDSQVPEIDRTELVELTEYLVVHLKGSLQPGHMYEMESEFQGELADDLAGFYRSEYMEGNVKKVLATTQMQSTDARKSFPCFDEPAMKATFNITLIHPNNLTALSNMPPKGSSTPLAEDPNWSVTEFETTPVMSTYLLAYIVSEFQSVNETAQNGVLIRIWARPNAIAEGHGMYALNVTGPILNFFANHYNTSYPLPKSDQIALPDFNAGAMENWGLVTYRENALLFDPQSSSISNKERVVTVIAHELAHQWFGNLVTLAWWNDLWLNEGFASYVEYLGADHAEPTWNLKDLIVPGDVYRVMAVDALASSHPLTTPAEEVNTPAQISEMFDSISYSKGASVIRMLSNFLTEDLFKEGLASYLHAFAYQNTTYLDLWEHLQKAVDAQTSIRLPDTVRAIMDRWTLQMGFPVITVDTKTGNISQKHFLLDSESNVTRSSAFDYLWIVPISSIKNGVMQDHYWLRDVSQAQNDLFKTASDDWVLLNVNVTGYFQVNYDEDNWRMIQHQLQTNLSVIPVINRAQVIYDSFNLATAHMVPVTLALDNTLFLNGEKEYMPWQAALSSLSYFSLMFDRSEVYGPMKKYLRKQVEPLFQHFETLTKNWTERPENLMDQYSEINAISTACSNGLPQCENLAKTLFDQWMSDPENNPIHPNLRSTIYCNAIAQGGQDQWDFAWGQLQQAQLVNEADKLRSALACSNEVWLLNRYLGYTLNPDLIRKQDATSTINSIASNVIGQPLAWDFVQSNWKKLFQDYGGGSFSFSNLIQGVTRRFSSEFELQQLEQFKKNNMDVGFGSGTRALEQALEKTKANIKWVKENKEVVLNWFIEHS

[3] = Selectivity ratio of IC50 for rat aminopeptidase N to the IC50 for human aminopeptidase N
[4] = Selectivity ratio of IC50 for pig aminopeptidase N to the IC50 for human aminopeptidase N

| IC50 [1] | IC50 [2] | Ratio IC50 [3] | Ratio IC50 [4] | SMILES |
| --- | --- | --- | --- | --- |
| 6.2 µM | 5.8 µM |  |  | CCCCC(N)P(=O)(O)C(O)c1ccc(O)cc1 (centres undefined) |
| 1.35 µM | 1.45 µM |  |  | CCCNC(=S)P(=O)(O)C(N)CCc1ccccc1 (centres undefined) |
| 1.45 µM | 1.9 µM |  |  | CC(N)P(=O)(O)C(=S)NCc1ccccc1 (centres undefined) |
| 1.65 µM | 1.55 µM |  |  | CSCCCNC(=S)P(=O)(O)C(N)CCc1ccccc1 (centres undefined) |
| 1.1 µM | 0.5 µM |  |  | CC(C)C(N)P(=O)(O)C(O)CCc1ccccc1 (centres undefined) |
| 5.1 µM | 2.8 µM |  |  | CC(C)CC(N)P(=O)(O)C(=S)NCc1ccccc1 (centres undefined) |
| 4.7 µM | 12 µM |  |  | CC(C)CC(O)P(=O)(O)C(N)c1ccccc1 (centres undefined) |
| > 20 µM | > 20 µM |  |  | CCCCC(N)P(=O)(O)C(=S)NCC(=O)OCc1ccccc1 (centres undefined) |
| 2.55 µM | 1.35 µM |  |  | CCCC(N)P(=O)(O)C(=S)NCCc1ccccc1 (centres undefined) |
| 1.1 µM | 0.62 µM |  |  | CCCCC(N)P(=O)(O)C(=S)NCc1ccccc1 (centres undefined) |
| 0.52 µM | 0.21 µM |  |  | CCCCC(N)P(=O)(O)C(O)CCc1ccccc1 (centres undefined) |
| 1.6 µM | 0.66 µM |  |  | NC(Cc1ccccc1)P(=O)(O)C(O)CCc1ccccc1 (centres undefined) |
| 5.4 µM | 4.2 µM |  |  | CC(C)CC(N)P(=O)(O)C(=S)NCCc1ccccc1 (centres undefined) |
| 2.2 µM | 0.24 µM |  |  | NC(c1ccccc1)P(=O)(O)C(O)CCc1ccccc1 (centres undefined) |
| 8.7 µM | 5.2 µM |  |  | CC(N)P(=O)(O)C(=S)NCCc1ccccc1 (centres undefined) |
| 0.62 µM | 0.25 µM |  |  | CCCCC(N)P(=O)(O)C(=S)NCCc1ccccc1 (centres undefined) |
| 2.1 µM | 1.6 µM |  |  | CCCC(N)P(=O)(O)C(=S)NCc1ccccc1 (centres undefined) |
| 15.2 µM | 48 µM |  |  | CC(O)P(=O)(O)C(N)c1ccccc1 (centres undefined) |
| 1.2 µM | 0.95 µM |  |  | CCCC(N)P(=O)(O)C(O)Cc1ccccc1 (centres undefined) |
| 2.4 µM | 1.3 µM |  |  | CCC(N)P(=O)(O)C(O)CCc1ccccc1 (centres undefined) |
| 0.4 µM | 0.22 µM |  |  | NC(CCc1ccccc1)P(=O)(O)C(O)CCc1ccccc1 (centres undefined) |
| 0.46 µM | 0.22 µM |  |  | CCCCC(N)P(=O)(O)C(O)C(C)c1ccccc1 (centres undefined) |
| 0.92 µM | 1 µM |  |  | CC(C)CC(N)P(=O)(O)C(O)CCc1ccccc1 (centres undefined) |

The remaining lines, values behind:

| SMILES | IC50 [1] | IC50 [2] | Ratio IC50 [3] | Ratio IC50 [4] |
| --- | --- | --- | --- | --- |
| CC(C)c1ccc(C(O)P(=O)(O)C(C)N)cc1 (centres undefined) | 3.5 µM | 1.2 µM |  |  |
| CCCCC(N)P(=O)(O)C(=S)NCc1ccccc1C(=O)OC (centres undefined) | > 20 µM | > 20 µM |  |  |
| CCCC(N)P(=O)(O)C(=S)NCc1ccccc1C(=O)OC (centres undefined) | > 20 µM | > 20 µM |  |  |
| CCCC(N)P(=O)(O)C(=S)NCc1ccc(OC)cc1 (centres undefined) | 2.45 µM | 2.15 µM |  |  |
| CCCCC(N)P(=O)(O)C(=S)NCc1ccc(OC)cc1 (centres undefined) | 1.05 µM | 0.46 µM |  |  |
| NC(CCc1ccccc1)P(=O)(O)C(=S)NCc1ccccc1 (centres undefined) | 2.5 µM | 2.3 µM |  |  |
| CCCC(N)P(=O)(O)C(=S)NCc1ccc(C(=O)OCC)cc1 (centres undefined) | > 20 µM | > 20 µM |  |  |
| COc1ccc(CNC(=S)P(=O)(O)C(C)N)cc1 (centres undefined) | > 20 µM | > 20 µM |  |  |
| CCOC(=O)c1ccc(CNC(=S)P(=O)(O)C(C)N)cc1 (centres undefined) | > 20 µM | > 20 µM |  |  |
| CCC(N)P(=O)(O)C(=S)NCCCSC (centres undefined) | 2.5 µM | 1.65 µM |  |  |
| CCOC(=O)c1ccc(CNC(=S)P(=O)(O)C(N)CCc2ccccc2)cc1 (centres undefined) | > 20 µM | > 20 µM |  |  |
| NC(c1ccccc1)P(=O)(O)C(O)c1ccccc1 (centres undefined) | 0.46 µM | 0.55 µM |  |  |
| CNC(=S)P(=O)(O)C(N)CC(C)C (centres undefined) | 10.8 µM | > 20 µM |  |  |
| CSCCCNC(=S)P(=O)(O)C(C)N (centres undefined) | 3.45 µM | 2.45 µM |  |  |
| COC(=O)c1ccccc1CNC(=S)P(=O)(O)C(N)CC(C)C (centres undefined) | > 20 µM | > 20 µM |  |  |
| CCCC(N)P(=O)(O)C(=S)NCc1ccc(C(=O)O)cc1 (centres undefined) | > 20 µM | > 20 µM |  |  |
| CNC(=S)P(=O)(O)C(N)C(C)C (centres undefined) | 21.4 µM | 10.2 µM |  |  |
| CCCC(N)P(=O)(O)C(=S)NCCCSC (centres undefined) | 1.45 µM | 1.95 µM |  |  |
| CCCCC(N)P(=O)(O)C(=S)NCCCSC (centres undefined) | 0.61 µM | 0.36 µM |  |  |
| COc1ccc(CNC(=S)P(=O)(O)C(N)CCc2ccccc2)cc1 (centres undefined) | 2.65 µM | 2.65 µM | 4 | 4 |
| CC(C)CNC(=S)P(=O)(O)C(N)C(C)C (centres undefined) | 8.95 µM | 4.8 µM |  |  |
| CCCCCCNC(=S)P(=O)(O)C(N)C(C)C (centres undefined) | 5.05 µM | 1.7 µM |  |  |
| CCCCCCNC(=S)P(=O)(O)C(N)CC(C)C (centres undefined) | 1.7 µM | 1.4 µM |  |  |
